Measurements published in ChEMBL document CHEMBL4513216, “Probing the Open Global Health Chemical Diversity Library for Multistage-Active Starting Points for Next-Generation Antimalarials” (ACS Infect Dis, 2020).

Experiment: Toxicity liver stage against HepG2, at 10uM
Assay type: cell-based
Parameters: test concentration 10 uM, cell line HepG2-A16-CD81EGFP
Settings: human, HepG2-A16-CD81EGFP cells; read-out: INHIBITION
Method in brief: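 Uninfected HepG2-A16-CD81EGFP cells, 3 × 10^3 per well, 1536-well, plated on prespotted compound at 10 μM final, parasite-free screening media added to match infected plates; puromycin 10 μM positive, DMSO 0.5% negative; run in parallel with 48 h PbLuc assay at 37 °C, 5% CO2; viability by CellTiter-Glo luminescence, normalized to controls.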

| Compound | cytotoxicity at 10 µM [%] |
| --- | --- |
| Cc1c(C)n2c(SCC(=O)N3CCCC3)nnc2[nH]c1=O | 2.4 |
| CN1C[C@@H](NC(=O)CC(C)(C)C)C[C@H]1c1nc(-c2cnccn2)no1 | 3.08 |
| CN(Cc1ccccc1)C(=O)Cn1nc(N2CCSCC2)ccc1=O | 0.585 |
| CC(C)n1ccc2cc(C(=O)Nc3nc[nH]n3)ccc21 | 4.06 |
| O=C(O)c1ccc(N2CCC(Cc3ccccc3)CC2)nn1 | -6.14 |
| CC(=O)NCC(Cc1cccc(F)c1)n1cccc1 (stereo unspecified) | -5.36 |
| Cn1nnn(-c2ccc(NS(=O)(=O)c3ccc(F)c(Cl)c3)cc2)c1=O | -4.57 |
| COCC(C)NC(=O)c1nnn(-c2ccc(OC)cc2)n1 (stereo unspecified) | 1.87 |
| O=C(c1nnn(-c2ccc(F)cc2)n1)N1CCC(O)CC1 | 5.86 |
| O=C(c1nnn(-c2ccc(Cl)cc2)n1)N(CCO)Cc1ccccc1 | -1.9 |
| Nc1cccnc1N1CCC(C(F)(F)F)CC1 | 8.19 |
| Cc1nc(N2CCCC2)nc2c1CCN(C(=O)N1CCCC1)CC2 | 1.82 |
| COc1cccc(N2CC3(CCN(c4cnccn4)C3)CC2=O)c1 (stereo unspecified) | 0.0227 |
| CN(C)C(=O)c1ccn(-c2ccc3ccccn23)n1 | 6.98 |
| COCC1c2nnn(CC3CC3)c2CCN1C(=O)C1CCOCC1 (stereo unspecified) | -136 |
| C1CC(CN2C[C@@H]3C[C@@H](c4nnc(C5CC5)o4)O[C@@H]3C2)C1 | 14.9 |
| COCC(=O)N1CCC2(COCc3cnc(-c4ccccc4)nc32)C1 (stereo unspecified) | 2.65 |
| CCCNC(=O)c1nc2c(o1)CN(C(=O)CN(C)C)C2 | 0.0773 |
| O=C(c1cccs1)N1CCN(CC2CC2)c2ncccc2C1 | 0.835 |
| CCOc1cccc(CNc2ccccc2Cl)c1O | -2.52 |
| O=C(NCCc1ccccc1)C1CCCN(c2ccc3nncn3n2)C1 (stereo unspecified) | 25.9 |
| O=C(O)c1nnn(-c2ccc(OC(F)(F)F)cc2)c1-c1ccncc1 | -5.85 |
| COc1cccc2c1ccn2CCC(=O)N1CCCC(C(=O)O)C1 (stereo unspecified) | 2.11 |

| Compound | cytotoxicity at 10 µM [%] |
| --- | --- |
| CNc1nc2c(s1)C(c1cccc(F)c1F)CC(=O)N2 (stereo unspecified) | -2.15 |
| Cc1cc(C(F)(F)F)nn1CC(C)C(=O)Nc1ccccn1 (stereo unspecified) | 9.84 |
| CCn1nc(C)c2c1cnn2CCNS(=O)(=O)c1ccccc1 | 6.28 |
| CCc1nnc(SCc2nonc2C)n1C | -1.04 |
| Cc1nc(C(=O)N2CCOC(Cc3ccc(F)cc3)C2)co1 (stereo unspecified) | -1.39 |
| Fc1ccccc1CN1CCC(c2noc(-c3ccccn3)n2)CC1 | -1.39 |
| Nc1nccnc1C1CN(Cc2ccc(OCC(=O)O)cc2)CCO1 (stereo unspecified) | -2.11 |
| CCc1nccn1-c1cncc(C2CCN(C(=O)COC)CC2)n1 | -37.3 |
| O=C(O)C1(Cc2cccc(-c3ccc(F)cc3)c2)CCOCC1 | -24.1 |
| O=C(COC1CCCCC1)Nc1ccn(Cc2cccnc2)n1 | 5.17 |
| CCN(CC(=O)Nc1cc(C(C)(C)C)no1)Cc1ccc(Cl)s1 | 6.13 |
| CC(C)N1C(=O)CN(CCCO)CC1(C)C | 2.04 |
| CN(CCOCC1CC1)C(=O)Nc1ccc(C#N)c(Cl)c1 | -11.1 |
| CN(CC(N)=O)Cc1c(Cl)ccc2cccnc12 | 4.53 |
| Cc1cc(C[S+]([O-])Cc2ccccc2C)no1 (stereo unspecified) | 9.13 |
| Cc1nnc(NCc2ccc(N3CCC(CO)CC3)cc2)c(C#N)c1C | -2.83 |
| Cc1nnc(-c2ccc(C(=O)Nc3ccnc(N(C)C)n3)cc2)o1 | -1.01 |
| O=C(CN1CCS(=O)(=O)CC1)NC1CCOc2ccccc21 (stereo unspecified) | 5.44 |
| O=C(CCn1ccc2ccccc21)N1CCC(Nc2cccnc2)CC1 | 9.08 |
| Cn1c(C2CC2)nc2cc(NC(=O)C3CC=CC3)ccc21 | 2.8 |
| Cc1csc(CCCNC(=O)NC2CC(=O)N(C(C)(C)C)C2)n1 (stereo unspecified) | -8.88 |
| CCC(C)(NCC(=O)OC)c1nccs1 (stereo unspecified) | -12.7 |
| Cc1cc(C)c2c(OCC(=O)NCC(O)C(F)(F)F)nn(C)c2n1 (stereo unspecified) | 1.3 |

| Compound | cytotoxicity at 10 µM [%] |
| --- | --- |
| COc1cc(C(=O)N2CCC(Nc3cccnc3)CC2)ccc1C | -134 |
| Cc1nc(CNC(=O)NCc2ccc(OCC3CC3)nc2)cs1 | 5.07 |
| COCCN1C(=O)CC(N2CCN(c3ccccc3)CC2)C1=O (stereo unspecified) | 1.22 |
| COc1cccc2[nH]cc(CCNC(=O)N3CCC[C@H]3CO)c12 | -12.6 |
| NC(=O)C1CN(c2ccc3c(Cl)ccnc3c2F)CCO1 (stereo unspecified) | 3.06 |
| COc1ccccc1CCNC(=O)NC(C)COCC(F)(F)F (stereo unspecified) | 8.91 |
| N#Cc1ccc(NCCc2n[nH]c(=O)[nH]2)cc1Cl | 26.5 |
| Cc1cc(=O)n(C)cc1NC(=O)Cc1cccc(Cl)c1 | -12.8 |
| CCOc1cccnc1C(=O)N1CC=C(c2ccc(O)cc2)CC1 | -1.66 |
| Cc1cccc(-c2c[nH]c(C3CCCN3C(=O)Cn3cc(C)cn3)n2)c1 (stereo unspecified) | 4.56 |
| CS(=O)(=O)CCCN(CCc1cccc(F)c1)C1CC1 | -18.3 |
| CCCc1nccn1CCn1cnc2ccsc2c1=O | 0.0394 |
| CNS(=O)(=O)c1csc(C(=O)NCc2sccc2C)c1 | 4.63 |
| O=C(Nc1ccccc1OC(F)(F)F)C1CCS(=O)(=O)C1 (stereo unspecified) | 10.8 |
| COCC1CN(C(=O)Nc2cc(C(F)(F)F)ccc2F)CCO1 (stereo unspecified) | 4.24 |
| COc1cc(F)c(S(=O)(=O)N2CCN(C)Cc3ccccc32)cc1OC | 3.84 |
| Cc1ccc(C(CNCC2CC2)N2CCOCC2)s1 (stereo unspecified) | -13.7 |
| c1ccc(OCCN2CCCC(c3noc(C4CC4)n3)C2)cc1 (stereo unspecified) | 2.58 |
| O=C(NCc1ccoc1)NC1CCCN(c2ncccn2)C1 (stereo unspecified) | -1.27 |
| CN(Cc1cnn(C)c1)C(=O)NC1CCS(=O)(=O)C1 (stereo unspecified) | -14.4 |
| Cc1nc(C)n(C2CCCN(C(=O)Cc3cccnc3)C2)n1 (stereo unspecified) | -2.15 |
| CCN1CCNC(=O)C12CCN(C(=O)Cc1ccsc1)CC2 | -3.31 |
| Cc1cc(C)n(CC(C)NC(=O)C2(c3ccccc3F)CC2)n1 (stereo unspecified) | -0.844 |

| Compound | cytotoxicity at 10 µM [%] |
| --- | --- |
| O=C(c1ccc2ccccc2c1)C1CCCN(C(=O)Cn2cnnn2)C1 (stereo unspecified) | 1.54 |
| COc1cccc2c1OCC(C(=O)N1CCN(CCS(C)(=O)=O)CC1)C2 (stereo unspecified) | 1.28 |
| Cn1ccnc1-c1cn(CCCc2nnc(N)s2)nn1 | 10 |
| CC1CCN(CC(=O)N(C)CCc2noc(C3CC3)n2)C1=O (stereo unspecified) | -133 |
| Cc1cc(C)c(C(=O)NC(CN2CCCC2)c2ccccc2)c(=O)[nH]1 (stereo unspecified) | -2.57 |
| CC(=O)N1CCCC(C(=O)NCCc2csc(-c3ccncc3)n2)C1 (stereo unspecified) | 5.12 |
| CCCn1cnnc1CNC(=O)CC1C(=O)NCCN1CC=C(C)C (stereo unspecified) | 6.64 |
| Fc1ccc(C2(c3noc(CCN4CCCCO4)n3)CCOC2)cc1 (stereo unspecified) | -1.54 |
| Cc1cc(-c2cccc(-c3ccn(CCCO)n3)c2)nc(N(C)C)n1 | -5.42 |
| Cc1nncn1CCN1C(=O)CC2(CCCC2)CC1=O | -0.745 |
| O[C@H]1CN(c2nc(-c3ccccc3)no2)C[C@@H]1N1CCOCC1 | -20.8 |
| CN1C(=O)C2(CCN(c3nccc4occc34)CC2)c2ccccc21 | 1.16 |
| CCN(Cc1cnn(C)c1)C[C@H]1CC[C@@H](Cc2ccc(OC)nc2)O1 | 1.94 |
| CCCn1ncnc1C(C)NC(=O)CC1CCN(C(C)C)CC1 (stereo unspecified) | -150 |
| O=C(NCc1cc(O)ncn1)C1CCOc2ccccc2C1 (stereo unspecified) | -6.01 |
| CNC(=O)c1ccc(OC2CCN(S(C)(=O)=O)CC2)c(Cl)c1 | 1.49 |
| CC(=O)N1CCC(c2cc(C(F)(F)F)n3ccnc3n2)CC1 | 1.56 |
| O=C1CN(c2ccc(CNC(=O)NCc3ccoc3)cc2)CCN1 | -1.28 |
| Cc1cnn(C2CCCN(C(=O)c3ccc(NC4CC4)nc3)C2)c1 (stereo unspecified) | -19.6 |
| CC(C(=O)NCCCN1CCOCC1)n1cncn1 (stereo unspecified) | 1.4 |
| COc1ccc(NC(=O)CCn2nc(-c3cccs3)oc2=O)cc1OC | -9.37 |
| CCCNC(=O)CN1CCC(NC(=O)c2cc(CC)ccc2O)CC1 | 1.93 |
| CCN(CC)C(=O)Cn1ccc2cc(NC(=O)NC3CC3)ccc21 | -9.01 |

| Compound | cytotoxicity at 10 µM [%] |
| --- | --- |
| CCc1n[nH]c(C2CN(C(=O)CCn3ccccc3=O)CCO2)n1 (stereo unspecified) | 0.00528 |
| CN(C)c1ccc(CNC(=O)NCCc2ccccn2)cn1 | -4.66 |
| Cc1nc(CN2CCCN(C(=O)C3(C#N)CCCCC3)CC2)cs1 | -9.98 |
| Cc1csc(N2CCN(C(=O)CCn3cncn3)CC2)n1 | -5.97 |
| CN(Cc1cnn(C)c1)C(=O)NCc1nnc2n1CCC2 | -4.1 |
| CC(NC(=O)N(C)Cc1ccc(Cl)s1)c1ccccn1 (stereo unspecified) | 0.313 |
| O=C(c1cccn2ccnc12)N1CCCN(c2cccnn2)CC1 | 1.68 |
| O=C(NC1CC1)[C@H]1CN(Cc2ccc3c(c2)OCO3)C[C@H]2OCC[C@@H]12 | 3.56 |
| C[C@H]1C(=O)NC[C@H]2CN(CCc3ccccc3)C[C@H]21 | 2.64 |
| O=S(=O)(C1CC1)N1CCO[C@@H]2CN(Cc3cccs3)C[C@@H]2C1 | -154 |
| O=C1COC2(CCN(c3ccccn3)CC2)CN1 | 9.52 |
| O=C1[C@H]2CN(Cc3ccco3)C[C@H]2CN1c1cncnc1 | -3.64 |
| CS(=O)(=O)N1CC[C@]2(C[C@H](Oc3ccccn3)CO2)C1 | -116 |
| Cc1noc([C@@H]2C[C@@H]3CCN(CC4CCOCC4)C[C@H]3O2)n1 | -130 |
| c1ccc(CO[C@@H]2C[C@H]3CN(c4ncccn4)CCN3C2)cc1 | 0.472 |
| Fc1cnc(N2CCCn3c(nnc3Cn3cccc3)C2)nc1 | -134 |
| O=c1c2c[nH]c(N3CCCCC3)nc-2cn1-c1ccc2c(c1)OCO2 | 15 |
| Cc1nc(C)c(CC(=O)N2C[C@H]3CC[C@@H](C2)N(CC2CC2)C3)s1 | -1.59 |
| O=C(c1c[nH]c(=O)c(Cl)c1)N1C[C@H]2CC[C@@H](C1)N(Cc1ccccc1)C2 | -14.5 |
